Data reported in ChEMBL document CHEMBL1123601, “Enantiomers of 1-ethyl-7-[3-[(ethylamino)methyl]-1-pyrrolidinyl]-6,8-difluoro-1,4- dihydro-4-oxo-3-quinoline-carboxylic acid: preparation and biological activity” (J Med Chem, 1987).
≈ marks a conversion by molar mass, not a printed value.

Tests used:
Type in all cases: functional
Streptococcus pyogenes [1] = assay: Minimum inhibitory concentration (MIC) of compound was measured on Streptococcus pyogenes C203 (gram positive organism)
Method in brief: (§1)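 MICs (µg/mL) by standard microdilution (microtitration), with the enantiomers tested side by side with racemate across the organism panel. Aqueous stocks made up in 0.1 N NaOH or KOH. Performed in duplicate or triplicate; error of one serial dilution.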

Streptococcus pneumoniae [2] = assay: Dose required to protect 50% of mice from lethal infection was measured on Streptococcus pneumoniae SV-1(peroral administration); conditions: po, read-out: PD50
Method in brief: (§2)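 Female CD-1 mice (18-22 g) received an intraperitoneal challenge of about 100 median lethal doses of S. pneumoniae in tryptic soy broth. A single dose was given at challenge in a twofold rising series, subcutaneously in aqueous solution or by oral gavage in 5% gum acacia. Survival of 8 mice per dose gave PD50 by log probit, with experiments run in duplicate.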

Escherichia coli [3] = assay: Minimum concentration of compound needed to produce linear DNA at an intensity relative to oxolinic acid at 10 ug/mL was measured on Escherichia coli for gyrase-drug induced cleavage.
Method in brief: (§3)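 DNA gyrase from E. coli H560 cells. Endpoint is the minimum drug concentration (µg/mL) that converts closed circular DNA to linear DNA, through denaturation of the drug–gyrase–DNA complex, at an intensity relative to oxolinic acid at 10 µg/mL. Linear DNA is resolved by gel electrophoresis and stained with ethidium bromide. Runs in duplicate or triplicate; error of one serial dilution.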

Escherichia coli [4] = assay: Minimum inhibitory concentration (MIC) of compound was measured on Escherichia coli Vogel(gram negative organism); method in brief: as §1
Escherichia coli [5] = assay: Dose required to protect 50% of mice from lethal infection was measured on Escherichia coli vogel (subcutaneously); conditions: sc, read-out: PD50
Method in brief: (§4)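 Female CD-1 mice (18-22 g) were challenged intraperitoneally with about 100 median lethal doses of E. coli in 5% hog gastric mucin. Single doses were given at challenge in a twofold rising series, subcutaneously as an aqueous solution or orally by gavage in 5% gum acacia. Groups of 8 mice per dose were used. PD50 was estimated from survival by log probit, with experiments run in duplicate.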

Klebsiella pneumoniae = assay: Minimum inhibitory concentration (MIC) of compound was measured on Klebsiella pneumoniae MGH-2(gram negative organism); method in brief: as §1
Streptococcus pyogenes [6] = assay: Dose required to protect 50% of mice from lethal infection was measured on Streptococcus pyogenes C203 (p.o. administration); conditions: po, read-out: PD50
Method in brief: (§5)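 The lethal systemic infection in female CD-1 mice (18-22 g) was an intraperitoneal challenge of about 100 median lethal doses. Compound was given once at challenge in twofold rising doses, subcutaneously as an aqueous solution or orally by gavage in 5% gum acacia. PD50 was estimated by log probit from survival of groups of 8 mice, with experiments run in duplicate.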

Pseudomonas aeruginosa = assay: Minimum inhibitory concentration (MIC) of compound was measured on Pseudomonas aeruginosa UI-18(gram negative organism); method in brief: as §1
Enterococcus faecalis = assay: Minimum inhibitory concentration (MIC) of compound was measured on Streptococcus faecalis MGH-2(gram positive organism); method in brief: as §1
Streptococcus pneumoniae [7] = assay: Dose required to protect 50% of mice from lethal infection was measured on Streptococcus pneumoniae SV-1 (subcutaneously); conditions: sc, read-out: PD50; method in brief: as §2
Staphylococcus aureus [8] = assay: Minimum inhibitory concentration (MIC) of compound was measured on Staphylococcus aureus UC-76(gram positive organism); method in brief: as §1
Escherichia coli [9] = assay: Dose required to protect 50% of mice from lethal infection was measured on Escherichia coli vogel(peroral administration); conditions: po, read-out: PD50; method in brief: as §4
Staphylococcus aureus [10] = assay: Minimum inhibitory concentration (MIC) of compound was measured on Staphylococcus aureus H228 (gram positive organism); method in brief: as §1
Streptococcus pneumoniae [11] = assay: Minimum inhibitory concentration (MIC) of compound was measured on Streptococcus pneumoniae SV-1(gram positive organism); method in brief: as §1
Enterobacter cloacae = assay: Minimum inhibitory concentration (MIC) of compound was measured on Enterobacter cloacae HA 2646(gram negative organism); method in brief: as §1
Escherichia coli [12] = assay: Concentration of compound needed to produce linear DNA at an intensity relative to oxolinic acid at 10 ug/mL was measured on Escherichia coli for gyrase-drug induced cleavage,.; method in brief: as §3
Providencia rettgeri = assay: Minimum inhibitory concentration (MIC) of compound was measured on Providencia rettgeri H1771 (gram negative organism); method in brief: as §1
Escherichia coli [13] = assay: Minimum inhibitory concentration (MIC) of compound was measured on Escherichia coli H560 (gram negative organism); method in brief: as §1
Streptococcus pyogenes [14] = assay: Dose required to protect 50% of mice from lethal infection was measured on Streptococcus pyogenes C203 (s.c.); conditions: sc, read-out: PD50; method in brief: as §5

CCn1cc(C(=O)O)c(=O)c2cc(F)c(N3CCNCC3)cc21 [NORFLOXACIN] was tested, and the MIC (Streptococcus pyogenes [1]) was 0.8 µg/mL (≈ 2.51 µM), the ED50 (Streptococcus pneumoniae [2]) was 150 mg/kg and the Concentration (Escherichia coli [3]) was 1 µg/mL. The MIC (Escherichia coli [4]) was 0.025 µg/mL (≈ 0.0783 µM), the ED50 (Escherichia coli [5]) was 0.7 mg/kg and the MIC (Klebsiella pneumoniae) was 0.05 µg/mL (≈ 0.157 µM). For the same molecule, the ED50 (Streptococcus pyogenes [6]) was greater than 100 mg/kg, the MIC (Pseudomonas aeruginosa) was 0.2 µg/mL (≈ 0.626 µM) and the MIC (Enterococcus faecalis) was 1.6 µg/mL (≈ 5.01 µM). It also gave an ED50 (Streptococcus pneumoniae [7]) greater than 100 mg/kg, an MIC (Staphylococcus aureus [8]) of 0.05 µg/mL (≈ 0.157 µM) and an ED50 (Escherichia coli [9]) of 1 mg/kg. It also gave an MIC (Staphylococcus aureus [10]) of 0.8 µg/mL (≈ 2.51 µM), an MIC (Streptococcus pneumoniae [11]) of 1.6 µg/mL (≈ 5.01 µM) and an MIC (Enterobacter cloacae) of 0.1 µg/mL (≈ 0.313 µM). For the same molecule, the IC50 (Escherichia coli [12]) was 5.5 µg/mL (≈ 17.2 µM), the MIC (Providencia rettgeri) was 0.025 µg/mL (≈ 0.0783 µM) and the MIC (Escherichia coli [13]) was 0.1 µg/mL (≈ 0.313 µM). It also gave an ED50 (Streptococcus pyogenes [14]) of 45 mg/kg.
